What was measured:
[1] = Stability of QC samples of the analytes in rat plasma; type: in vitro ADME; conditions: storage conditions of Table 5
Procedure, shortened: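 Rat plasma QC samples at low, middle and high levels (n = 6 each) were held 4 h at room temperature, 24 h at 4°C, three freeze/thaw cycles (−80°C to room temperature) or 45 days at −80°C. Samples were protein-precipitated with taxol internal standard and run by HPLC–MS/MS SRM. A deviation within ±15% was taken as stable.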

[2] = Short-term stability of stock solutions at room temperature; type: physicochemical; conditions: stock solution in methanol, room temperature for 6 hours
Procedure, shortened: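 Stock solutions (2.0 mg·mL−1 in methanol) of each analyte and the taxol internal standard were held 6 hours at room temperature and then assayed by the validated HPLC–MS/MS method. A deviation within ±15% was taken as stable.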

[3] = Pharmacokinetics study in rats after oral administration of HQCF extract; type: in vivo, rat; conditions: for AUC(0-inf) / AUC(0-t) / Cmax / Tmax / half-life: male, Sprague-Dawley, rat, plasma, po, 1526.5 mg/kg; for shape of the plasma concentration–time curve: rats, after HQCF extract administration
Procedure, shortened: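 Male Sprague–Dawley rats (200 ± 20 g), acclimatised 7 days, fasted 12 h; n = 6 given extract water solution (0.2 g·mL−1) by gavage. Blood (~250 µL) from ophthalmic vein at 0–24 h; plasma spun at 16,060 × g, 10 min, 4°C. Plasma protein-precipitated with taxol internal standard; C18 gradient HPLC–ESI-MS/MS in SRM mode. Non-compartmental analysis; mean ± SD.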

Structure (SMILES)	Degradation in rat plasma under different experimental conditions [1]	Stock solution stability, accuracy [2] [%]	AUC(0-inf) [3] [ng·h/mL]	AUC(0-t) [3] [ng·h/mL]	Cmax [3] [ng/mL]	Tmax [3] [h]	half-life [3] [h]	shape of the plasma concentration–time curve [3]
C[C@@]12C[C@@]3(O)O[C@@H](O1)[C@]1(COC(=O)c4ccccc4)[C@H]3C[C@@]12O[C@@H]1O[C@H](CO)[C@@H](O)[C@H](O)[C@H]1O [PA, paeoniflorin]	no significant degradation	105.4	762 ± 281	410 ± 92.3	117 ± 31.5	1.2 ± 0.6	6.94 ± 2.8	double-peak absorption phases
CC(=O)O[C@H]1C(=O)[C@@]2(C)[C@H]([C@H](OC(=O)c3ccccc3)[C@]3(O)C[C@H](OC(=O)[C@H](O)[C@@H](NC(=O)c4ccccc4)c4ccccc4)C(C)=C1C3(C)C)[C@]1(OC(C)=O)CO[C@@H]1C[C@@H]2O [IS, Taxol, reference compound]		102.4						
COc1ccc(-c2coc3cc(O)ccc3c2=O)cc1O [CA, calycosin]	no significant degradation	90.2	1830 ± 416	1680 ± 342	247 ± 32.3	1.5 ± 0.4	6.28 ± 2.5	double-peak absorption phases
